# Laboratory results from article PMC9976451 (The Journal of Biological Chemistry, 2023).
# Read-outs that look alike come from different tables or passages of the source.
# Legend:
# human BCKDK [1] = molecular target: T1, human BCKDK (Homo sapiens, UniProt O14874); test: BCKDK biochemical assay; conditions: for maximum BCKDK inhibition in the biochemical assay: plateau of inhibition curve
# Summary of the method: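 BCKDK freed of MBP tag by TEV cleavage. 11-point half-log test compound series (final 300 μM to 3 nM, 1% DMSO), in duplicate. Reaction started with 50 nM lipoylated fusion substrate plus 15 or 200 μM ATP; 90 min at RT. EDTA stop; Eu-anti-His/anti-pE1/ULight TR-FRET read at 665 nm. IC50 from four-parameter logistic fit.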
# [2] = system: BCKD–BCKDK complex purified from rat liver; conditions: read-out: in vitro IC50 to inhibit the BCKD–BCKDK complex, 500 μM ATP; cited from earlier work
# PDK4 = PDK4 (Homo sapiens, UniProt Q16654); test: PDK4 biochemical assay
# Summary of the method: (§1)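 Kinetic fluorescence assay (ex 360/em 485 nm) at 30 °C for 240 min using N-terminal GST-tagged kinase at 10 nM. PDK1 (aa 1–436): 6.0 μM ATP, 15 μM AQT0895. PDK4 (aa 1–411): 97 μM ATP, AQT0872. Eleven threefold dilutions (100 μM–1.7 nM final, 2% DMSO), run in duplicate, with a 30 min preincubation before enzyme. No-enzyme background subtracted. IC50 by four-parameter fit of initial rates.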
# BCKDK = conditions: read-out: Ki as ATP competitive inhibitor of BCKDK; cited from earlier work
# AT1R = conditions: read-out: AT1R Kd; cited from earlier work
# PDK1 = PDK1 (Homo sapiens, UniProt Q15118); test: PDK1 biochemical assay
# Summary of the method: as §1
# human BCKDK [3] = molecular target: T1, human BCKDK; type: binding
# Summary of the method: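 BCKDK biotinylated with BirA during TEV cleavage, then immobilized. At least six twofold dilutions injected at 30 μl/min: 120 s association, ≥300 s dissociation. Double reference subtraction using blank injections. For competition, the same series was run with 20 μM radicicol or 20 μM BT2 in running buffer; reduced signal was read as shared site.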
# [4] = Biochemical IC50, ATP concentration of 15 μM
# [5] = Biochemical IC50 at 200 μM ATP, 200 μM ATP
# Sequence of PDK1 (Q15118 29-436): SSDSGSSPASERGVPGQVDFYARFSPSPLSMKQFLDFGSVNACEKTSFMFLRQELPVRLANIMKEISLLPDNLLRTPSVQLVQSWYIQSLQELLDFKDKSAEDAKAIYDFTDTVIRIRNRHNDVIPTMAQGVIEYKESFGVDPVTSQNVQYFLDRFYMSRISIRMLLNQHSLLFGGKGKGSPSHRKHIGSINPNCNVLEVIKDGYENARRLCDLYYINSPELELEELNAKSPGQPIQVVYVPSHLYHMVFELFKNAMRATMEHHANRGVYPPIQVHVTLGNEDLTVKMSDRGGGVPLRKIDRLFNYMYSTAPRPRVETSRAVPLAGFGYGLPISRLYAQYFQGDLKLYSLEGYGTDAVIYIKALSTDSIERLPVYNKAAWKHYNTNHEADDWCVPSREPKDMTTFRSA
# Sequence of PDK4 (Q16654 whole entry, the tested form may be a part): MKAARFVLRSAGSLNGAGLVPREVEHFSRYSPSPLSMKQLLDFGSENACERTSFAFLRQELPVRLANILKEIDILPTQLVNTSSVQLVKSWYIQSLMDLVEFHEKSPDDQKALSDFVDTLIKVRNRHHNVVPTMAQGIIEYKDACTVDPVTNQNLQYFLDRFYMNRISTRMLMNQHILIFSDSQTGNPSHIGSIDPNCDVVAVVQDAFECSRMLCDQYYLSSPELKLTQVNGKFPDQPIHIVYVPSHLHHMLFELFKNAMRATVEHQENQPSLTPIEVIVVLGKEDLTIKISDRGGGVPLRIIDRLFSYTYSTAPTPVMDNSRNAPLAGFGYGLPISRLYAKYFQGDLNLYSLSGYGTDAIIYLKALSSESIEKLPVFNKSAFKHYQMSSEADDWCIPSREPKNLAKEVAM
SMILES,IC50 (human BCKDK [1]; [4]) [µM],IC50 (human BCKDK [1]; [5]) [µM],maximum BCKDK inhibition in the biochemical assay (human BCKDK [1]) [%],also measured
Nc1ncnc2c1ncn2[C@@H]1O[C@H](COP(=O)(O)OP(=O)(O)OP(=O)(O)O)[C@@H](O)[C@H]1O [ATP],,,,"Km (human BCKDK [1]; read-out: Km of ATP, determined in the biochemical assay format): 13.6 ± 0.32 µM"
CCCc1nc(C(C)(C)O)c(C(=O)O)n1Cc1ccc(-c2ccccc2-c2nnn[nH]2)cc1 [olmesartan acid],,,,"IC50 (human BCKDK [1]; read-out: In vitro IC50, Supplementary Table 1, BDK inhibition): 43.7 µM; Kd (AT1R): 0.0069 µM"
"Cc1ccc(-c2ccccc2-c2nnn[nH]2)cc1 [fragment 2, 5-(4′-methyl-[1,1′-biphenyl]-2-yl)-1H-tetrazole]",37.3 ± 7.1,38.7 ± 3.7,,
"COc1ccc(-c2nnn[nH]2)cc1 [fragment 1, 5-(4-methoxyphenyl)-1H-tetrazole]",205 ± 51,232 ± 28,,
"CCC1CN(Cc2ccc(-c3ccccc3-c3nnn[nH]3)cc2)c2ncccc2O1 (centres unmarked) [compound 1, 4-((2'-(1H-tetrazol-5-yl)-[1,1′-biphenyl]-4-yl)methyl)-2-ethyl-3,4-dihydro-2H-pyrido[3,2-b][1,4]oxazine]",0.0069 ± 0.0025,0.021 ± 0.006,100,
"CCC1CN(Cc2ccc(-c3ccccc3-c3nnn[nH]3)cc2)c2ncccc2O1 (centres unmarked) [compound 1∗, 4-((2'-(1H-tetrazol-5-yl)-[1,1′-biphenyl]-4-yl)methyl)-2-ethyl-3,4-dihydro-2H-pyrido[3,2-b][1,4]oxazine]",,,,IC50 (human BCKDK [1]; in vitro biochemical activity): 0.032 ± 2e-05 µM
"O=C(O)c1sc2cc(Cl)ccc2c1Cl [BT2, 3,6-dichlorobenzo[b]thiophene-2-carboxylic acid]",0.96 ± 0.33,0.9 ± 0.37,~75,IC50 (PDK1): 79 µM
"CCC1CN(Cc2ccc(-c3ccccc3-c3nnn[nH]3)cc2)c2ncccc2O1 (racemic) [racemic, 4-((2'-(1H-tetrazol-5-yl)-[1,1′-biphenyl]-4-yl)methyl)-2-ethyl-3,4-dihydro-2H-pyrido[3,2-b][1,4]oxazine]",,,,IC50 (human BCKDK [1]; in vitro biochemical activity): 0.011 ± 0.0025 µM

# Second part, led by results:
IC50 (human BCKDK [1]; [4]) [µM],IC50 (human BCKDK [1]; [5]) [µM],maximum BCKDK inhibition in the biochemical assay (human BCKDK [1]) [%],SMILES,also measured
1.7 ± 1.9,7.7 ± 4.4,100,CCCCC(=O)N(Cc1ccc(-c2ccccc2-c2nnn[nH]2)cc1)[C@H](C(=O)O)C(C)C [valsartan],IC50 [2]: 37.3 µM; IC50 (PDK4): 78 µM; Ki (BCKDK): 1.36 µM
25 ± 3.8,110 ± 21,100,C[C@@H]1C[C@H]2O[C@@H]2/C=C\C=C\C(=O)Cc2c(Cl)c(O)cc(O)c2C(=O)O1 [radicicol],Kd (human BCKDK [3]): 1.47 µM
